pEC50, pKi: −log10 of the molar value. Active and inactive are the calls of the source.
Key:
Cannabinoid receptor 2 [1] = biological target: T1, Cannabinoid receptor 2 (Homo sapiens, UniProt P34972); experiment: Inverse agonist activity at human recombinant CB2 receptor expressed CHO cells membrane by [35S]GTPgamma binding assay relative to 2-((1R,2R,5R)-5-hydroxy-2-(3-hydroxypropyl)cyclohexyl)-5-(2-methyloctan-2-yl)phenol; type: functional, cell membranes
Method in brief: (§1)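 GTPγ[35S] binding in CHO membranes expressing recombinant hCB1 or hCB2. Membranes preincubated with GDP (30 μM solution) on ice for at least 15 min, then mixed with GTPγ[35S] and WGA SPA beads. Incubated 1 h at room temperature, centrifuged, held 1 h more, then counted. Eight concentrations (0.001–10 μM) in duplicate, reported as the mean of two. Emax expressed as % of the reference agonist.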

Cannabinoid receptor 1 [2] = biological target: T2, Cannabinoid receptor 1 (Homo sapiens, UniProt P21554); experiment: Inverse agonist activity at human recombinant CB1 receptor expressed CHO cells membrane by [35S]GTPgamma binding assay; type: functional, cell membranes; method in brief: as §1
Cannabinoid receptor 1 [3] = biological target: T2, Cannabinoid receptor 1; experiment: Inverse agonist activity at human recombinant CB1 receptor expressed CHO cells membrane by [35S]GTPgamma binding assay relative to 2-((1R,2R,5R)-5-hydroxy-2-(3-hydroxypropyl)cyclohexyl)-5-(2-methyloctan-2-yl)phenol; type: functional, cell membranes; method in brief: as §1
Cannabinoid receptor 2 [4] = biological target: T1, Cannabinoid receptor 2; experiment: Inverse agonist activity at human recombinant CB2 receptor expressed CHO cells membrane by [35S]GTPgamma binding assay; type: functional, cell membranes; method in brief: as §1
Rattus norvegicus [5] = experiment: Antiallodynic activity in Sprague-Dawley rat L5/L6 spinal nerve tight ligated neuropathic pain model assessed as paw withdrawal threshold at 10 mg/kg, ip […] ipsilateral injured paw; type: functional, organism-based; design: dose 10 mg/kg
Method in brief: (§2)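 Adult male Sprague–Dawley rats (120–150 g). Left L5 and L6 spinal nerves tightly ligated with 6–0 silk under isoflurane. Tested 10–14 days after ligation. Drugs given ip. Vehicle was N-methylpyrrolidone 30%, propylene glycol 30%, ethanol 10%, Cremophor 10% and water. For […], given 15 min before the ip CB2 agonist. Von Frey up–down 50% withdrawal threshold (cutoff 15 g) and %MPE, n = 5 per group.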

Rattus norvegicus [6] = experiment: Inhibition of (3-benzyl-3-methyl-2,3-dihydrobenzofuran-6-yl)(piperidin-1-yl)methanone-induced antiallodynic activity in L5/L6 spinal nerve tight ligated neuropathic pain Sprague-Dawley rat model assessed as paw withdrawal threshold at 10 mg/kg, ip administered 15 mins before 3-benzyl-3-methyl-2,3-dihydrobenzofuran-6-yl)(piperidin-1-yl)methanone challenge; type: functional, organism-based; design: dose 10 mg/kg; method in brief: as §2
Cannabinoid receptor 2 [7] = biological target: T1, Cannabinoid receptor 2; experiment: Displacement of [3H] 2-((1R,2R,5R)-5-hydroxy-2-(3-hydroxypropyl)cyclohexyl)-5-(2-methyloctan-2-yl)phenol from human CB2 receptor expressed CHO-K1 cells by liquid scintillation counting; type: cell-based
Method in brief: (§3)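 Competition binding on membranes of CHO-K1 cells expressing hCB2 (0.25 μg protein/well). Buffer was 50 mM Tris pH 7.4, 2.5 mM EDTA, 0.5% BSA, with 1 nM [3H]-labelled reference ligand. Nonspecific binding defined with 10 μM unlabelled ligand. Incubated 60 min at 30 °C, then filtered and counted by liquid scintillation. Duplicates at several concentrations. IC50 from a one-site fit, converted to Ki by Cheng–Prusoff.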

Cannabinoid receptor 2 [8] = biological target: T1, Cannabinoid receptor 2; experiment: Binding affinity to CB2 receptor; method in brief: as §3
Cannabinoid receptor 2 [9] = biological target: T1, Cannabinoid receptor 2; experiment: Inverse agonist activity at CB2 receptor; type: functional; method in brief: as §1
Cannabinoid receptor 2 [10] = biological target: T1, Cannabinoid receptor 2; experiment: Binding affinity to CB2 receptor by competition binding assay; method in brief: as §3
Cannabinoid receptor 2 [11] = biological target: T1, Cannabinoid receptor 2; experiment: Agonist activity at human CB2 receptor expressed CHO cells by [35S]GTPgamma binding assay; type: functional, cell-based

T1 sequence (P34972 whole entry): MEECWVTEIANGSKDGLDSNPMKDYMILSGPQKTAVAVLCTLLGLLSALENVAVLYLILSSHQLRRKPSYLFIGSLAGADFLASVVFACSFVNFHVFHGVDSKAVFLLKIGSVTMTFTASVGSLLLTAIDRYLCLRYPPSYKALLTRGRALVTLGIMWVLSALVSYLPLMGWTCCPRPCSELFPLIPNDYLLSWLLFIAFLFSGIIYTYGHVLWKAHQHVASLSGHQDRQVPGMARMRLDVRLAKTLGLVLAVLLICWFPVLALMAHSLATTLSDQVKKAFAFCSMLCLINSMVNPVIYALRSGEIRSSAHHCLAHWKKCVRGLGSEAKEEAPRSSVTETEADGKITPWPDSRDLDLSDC
T2 sequence (P21554 whole entry): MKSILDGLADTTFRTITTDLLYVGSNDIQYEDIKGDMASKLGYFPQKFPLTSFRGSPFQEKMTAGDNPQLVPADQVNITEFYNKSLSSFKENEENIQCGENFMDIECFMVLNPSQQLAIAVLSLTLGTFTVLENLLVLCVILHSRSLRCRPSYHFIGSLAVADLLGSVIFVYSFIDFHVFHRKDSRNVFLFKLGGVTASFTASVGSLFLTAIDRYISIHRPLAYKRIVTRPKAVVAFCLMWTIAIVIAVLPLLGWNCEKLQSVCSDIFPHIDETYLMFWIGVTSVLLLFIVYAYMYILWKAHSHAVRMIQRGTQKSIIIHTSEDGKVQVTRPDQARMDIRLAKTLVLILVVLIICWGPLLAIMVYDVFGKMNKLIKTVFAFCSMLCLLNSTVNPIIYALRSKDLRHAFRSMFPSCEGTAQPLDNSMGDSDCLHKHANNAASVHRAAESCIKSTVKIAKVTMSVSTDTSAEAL

SMILES: CCCCCN1C(=O)/C(=N\NC(=O)c2ccccc2)c2ccc(OC)cc21
- Emax (Cannabinoid receptor 2 [1]): -108%
- pEC50 (Cannabinoid receptor 1 [2]): 6.58
- Emax (Cannabinoid receptor 1 [3]): 41%

SMILES: CCCCCN1C(=O)/C(=N\NC(=O)CC2CCCCC2)c2ccc(OC)cc21
- pEC50 (Cannabinoid receptor 2 [4]): 7.37
- Emax (Cannabinoid receptor 2 [1]): -88%
- pEC50 (Cannabinoid receptor 1 [2]): < 5.00

SMILES: CCCCCN1C(=O)/C(=N\NC(=O)OC(C)(C)C)c2ccc(OC)cc21
- pEC50 (Cannabinoid receptor 2 [4]): 7.80
- Emax (Cannabinoid receptor 2 [1]): -97%
- pEC50 (Cannabinoid receptor 1 [2]): < 5.00

SMILES: COc1ccc2c(c1)N(CC1CCCCC1)C(=O)/C2=N\NC(=O)c1ccccc1
- Emax (Cannabinoid receptor 2 [1]): -82%
- Emax (Cannabinoid receptor 1 [3]): 40.8%

SMILES: CC1(Cc2ccccc2)COc2cc(C(=O)N3CCCCC3)ccc21 (centres undefined)
- Activity (Rattus norvegicus [5]): Active

SMILES: CCCCCN1C(=O)/C(=N\NC(=O)CC(C)C)c2ccc(OC)cc21
- pEC50 (Cannabinoid receptor 2 [4]): 7.93
- Emax (Cannabinoid receptor 2 [1]): -78%
- pEC50 (Cannabinoid receptor 1 [2]): < 5.00

SMILES: CCCCCCN1C(=O)/C(=N\NC(=O)c2ccccc2)c2ccc(OC)cc21
- pEC50 (Cannabinoid receptor 2 [4]): 7.05
- Emax (Cannabinoid receptor 2 [1]): -92%
- Activity (Rattus norvegicus [6]): Active
- pKi (Cannabinoid receptor 2 [7]): 7.05
- pKi (Cannabinoid receptor 2 [8]): 7.05
- pEC50 (Cannabinoid receptor 1 [2]): < 5.00

SMILES: COc1ccc2c(c1)N(CCC1CCCCC1)C(=O)/C2=N\NC(=O)c1ccccc1
- Emax (Cannabinoid receptor 2 [1]): -104%
- pEC50 (Cannabinoid receptor 1 [2]): < 5.00

SMILES: CCCCCN1C(=O)/C(=N\NC(=O)C2CCCCC2)c2ccc(OC)cc21
- pEC50 (Cannabinoid receptor 2 [4]): 7.54
- Emax (Cannabinoid receptor 2 [1]): -105%
- pEC50 (Cannabinoid receptor 1 [2]): < 5.00

SMILES: CCCCCN1C(=O)/C(=N\NC(=O)CN2CCOCC2)c2ccc(OC)cc21
- pEC50 (Cannabinoid receptor 2 [4]): 7.88
- Emax (Cannabinoid receptor 2 [1]): -80%
- pEC50 (Cannabinoid receptor 1 [2]): < 5.00

SMILES: COCCN1C(=O)/C(=N\NC(=O)c2ccccc2)c2ccc(OC)cc21
- pEC50 (Cannabinoid receptor 2 [4]): 6.31
- Emax (Cannabinoid receptor 2 [1]): -60%
- pEC50 (Cannabinoid receptor 1 [2]): < 5.00

SMILES: COc1ccc2c(c1)N(Cc1ccccc1)C(=O)/C2=N\NC(=O)c1ccccc1
- Emax (Cannabinoid receptor 2 [1]): -96%
- pEC50 (Cannabinoid receptor 1 [2]): < 5.00

SMILES: COc1ccc2c(c1)N(CC1CCCCC1)C(=O)/C2=N\NC(=O)C1CCCCC1
- pEC50 (Cannabinoid receptor 2 [4]): 7.15
- Emax (Cannabinoid receptor 2 [1]): -69%
- pEC50 (Cannabinoid receptor 1 [2]): < 5.00

SMILES: CN(c1ccc2c(c1)nc(Cc1ccc3c(c1)CCO3)n2CC1CCCCC1)S(=O)(=O)c1ccccc1
- Activity (Cannabinoid receptor 2 [8]): 0.7 nM
- pEC50 (Cannabinoid receptor 2 [9]): 8.66
- pKi (Cannabinoid receptor 2 [10]): 8.92

SMILES: COc1ccc(C(=O)c2c(C)n(CCN3CCOCC3)c3cc(I)ccc23)cc1
- pEC50 (Cannabinoid receptor 2 [11]): 7.12

SMILES: CCCCCN1C(=O)/C(=N\NC(=O)C(C)(C)O)c2ccc(OC)cc21
- pEC50 (Cannabinoid receptor 2 [4]): 7.83
- Emax (Cannabinoid receptor 2 [1]): -99%
- pEC50 (Cannabinoid receptor 1 [2]): < 5.00

SMILES: CCCCCN1C(=O)/C(=N\NC(=O)C(C)(C)C)c2ccc(OC)cc21
- pEC50 (Cannabinoid receptor 2 [4]): 8.00
- Emax (Cannabinoid receptor 2 [1]): -78%
- pEC50 (Cannabinoid receptor 1 [2]): < 5.00

SMILES: CCCCN1C(=O)/C(=N\NC(=O)c2ccccc2)c2ccc(OC)cc21
- Emax (Cannabinoid receptor 2 [1]): -95%
- pEC50 (Cannabinoid receptor 1 [2]): < 5.00
